Screening results from PubChem BioAssay.
Rows were chosen to be rich in hits. Some 6.4% of all compounds tested hit in one or more screens of this group.
E coli WT exp = growth inhibitors of wild-type E. coli, primary screen, strain BW25113, expanded library, OD600. growth inhibition, % at 100 µM. OD600 absorbance. AID 710, 2007. 98,000 tested, 0.15% active;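 active means growth inhibition above about 50% at one test dose, limit read from the data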;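 further: growth measured after 20 h incubation at 37 °C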
tolC growth inh = growth inhibitors of E. coli tolC mutant, primary screen, strain BW25113 ΔtolC::kan, 384-well. OD615. growth inhibition, % at 10 µM (by protocol). 65,000 tested, 2.2% active;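 active means growth inhibition at or above a cutoff equal to the mean over every tested compound plus 3 SD, cut at about 60% in these data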;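 further: growth measured after 20 h incubation at 37 °C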
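Assay system: tolC-deleted E. coli BW25113. Medium: kanamycin-containing LB broth (50 µg/mL). Dosing: 10 µM final, single dose. Timing: bacterial growth with compound for 20 h at 37 °C. Detection: A615 absorbance measurement. Read-out basis: growth inhibition in percent.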
Lung fibro prol = antiproliferative effect on LL 47 fibroblasts – human, LL 47 cells, CellTiter-Glo luminescence, primary screen; LL 47 human lung fibroblast viability, ATP luminescence; hits give low values; viability, % at 10 µM; 85,000 tested, 1.1% active; AID 719, 2007;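 active means viability at or below 50% in the single dose screen; inactive means viability above 50%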;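 further: compound exposure lasted 72 h before the ATP readout; 100% = median luminescence of untreated cell-only wells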
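Material: human lung fibroblast line LL 47, low passage; Evaluation: viability percentage against median untreated-cell control; Buffer or medium: 15% FBS in IMEM; Incubation: 72 h compound exposure at 37 °C after overnight plating; Dosing: 0.1% DMSO in all compound wells; Measured by: CellTiter-Glo luminescence.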
HUVEC prolif 384 = inhibitors of HUVEC proliferation, primary screen, cell-based, 384-well; CellTiter-Glo luminescence, 72 h; hits give low values; viability, % at 10 µM (by protocol); 86,000 tested, 1.1% active;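 active means viability at or below 30%; inactive means viability above 30%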;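 further: 100% = median luminescence of DMSO-only cell control wells on each plate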
H69AR inhibit = proliferation blockers of H69AR lung cancer cells, primary screen, cell-based, human, 86K library; AID 598, 2007; H69AR lung tumor viability, ATP luminescence, 72 h; hits give low values; viability, % at 10 µM; 85,000 tested, 6% active;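 active means viability at or below 40%; inactive means viability above 40%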;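 further: multidrug resistant small cell line overexpressing MRP-1 efflux transporter; 100% = mean luminescence of untreated control wells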
Jurkat tox 60K = cytotoxicity toward Jurkat T cells, primary screen, cytotoxicity control, cell-based, Jurkat E6.1, 60K MLSMR library; Jurkat E6.1 viability, ATP luminescence, 48 h; 56,000 tested, 1.2% active; inhibition, % at 4 µM;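 active means inhibition above the mean inhibition of all tested compounds plus 3 SD, cut at about 28% in these data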
Active calls of the source: *; / = no result shown.

SMILES	E coli WT exp	tolC growth inh	Lung fibro prol	HUVEC prolif 384	H69AR inhibit	Jurkat tox 60K
O=C1CCCN1CC(CN1CCOCC1)Sc1nc2ccccc2c(=O)n1-c1ccccc1 (configuration not stated)	/	-8	93	88	86	/
CCOC(=O)c1c(N)sc(-c2ccccc2)c1C	/	/	100	71	105	/
O=C(CCCc1nc(-c2ccc(Cl)cc2)no1)Nc1cccnc1	9	27	108	64	111	42*
Cc1ccc(-c2cc(-c3ccc4c(c3)OCO4)c(C#N)c(N)n2)o1	3	/	85	71	19*	1
CC1CCN(S(=O)(=O)c2ccc3c(c2)CCN3C(=O)CCC(=O)O)CC1	-4	-10	103	90	91	-2
COc1cc(OC)cc(C(=O)N2CCC(n3c(C)nc4cc(F)ccc43)CC2)c1	1	-7	96	103	73	1
C=CCn1c(=O)[nH]c2cc(C(=O)N3CCN(c4cc(C)ccc4C)CC3)ccc2c1=O	-10	18	89	58	25*	/
Cc1cccc(Nc2nc(NCc3ccco3)nc(N3CCOCC3)n2)c1	-13	62*	84	7.9*	53	8
O=C(NC1CCCCCC1)c1ccc(S(=O)(=O)NCc2ccco2)cc1	4	/	/	/	/	/
CCOc1cc(-c2cc(-c3ccc(C)o3)nc(N)c2C#N)ccc1O	-1	/	83	52	12*	/
CC1(C)CC(=O)c2sc(NC(=O)CCS(=O)(=O)c3ccccc3)nc2C1	5	/	50	78	1.1*	/
CC(Oc1ccccc1)C(=O)Nc1nc2c(s1)C(=O)CC(C)(C)C2 (configuration not stated)	3	/	98	108	95	/
Cc1nc(N2CCC(C)CC2)c2nnn(Cc3ccccc3)c2n1	/	/	82	116	90	/
CC1CCN(c2nc3ccccc3nc2C(C#N)S(=O)(=O)c2ccccc2)CC1 (configuration not stated)	/	76*	88	45	80	/
O=C(OCC#CCSc1nnc(-c2ccc([N+](=O)[O-])cc2)o1)c1cccs1	-7	/	98	91	37*	/
CN1CCN(C2=C(Cl)C(=O)C(c3cnc(N4CCCCC4)s3)=C(Cl)C2=O)CC1	/	/	5.8*	70	1.6*	/
CN(C)CC(C)(C)CNC(=O)c1cc(=O)c2ccccc2o1	-7	/	/	/	/	/
COCCn1c(=S)[nH]c2cc(C(=O)N3CCN(c4ccccc4OC)CC3)ccc2c1=O	-3	-9	85	81	78	/
COC(=O)Cn1c(CCS(=O)(=O)c2ccc(C)cc2)nc2ccccc21	5	-8	105	115	63	-2
O=C(CCSc1nnc(-c2ccncc2)o1)Nc1ccccc1	0	-6	107	102	103	3
O=C(O)C1CC=CCC1C(=O)NCc1ccc2c(c1)OCO2 (configuration not stated)	/	/	/	101	107	/
CC1(C)CC(NC(=O)c2coc(=O)c(Br)c2)CC(C)(C)N1	2	-25	34*	81	0.7*	8
CSCCC(NC(=O)c1ccc(C)o1)C(=O)O (configuration not stated)	6	-22	101	96	99	7
Cc1c(F)cccc1NC(=O)CSCC(=O)Nc1ccccc1	-2	/	105	103	100	/
CC1=CC(C)(C)N(S(=O)(=O)c2ccc(C)cc2)c2ccc(C)cc21	-9	/	53	66	22*	/
CN(C)c1ccc(C(=O)c2ccc(N(C)C)c(N)c2)cc1N	-8	6	85	78	22*	60*
COc1ccc(-c2cc(-c3ccccc3)c(C#N)c(S(C)=O)n2)cc1 (configuration not stated)	-19	/	2.7*	6.8*	2.3*	/
CCN(CC)S(=O)(=O)c1ccc(C(=O)Nc2ncn(Cc3ccccc3)n2)cc1	-1	11	/	/	/	2
CCOC(=O)c1c2c(n(C)c1COC)C(=O)C(=O)c1ccc(Br)cc1-2	/	/	2.2*	2.1*	1.5*	/
Cc1ccc2c(c1)N(CCC(=O)NCc1cccs1)C(=O)C(C)O2 (configuration not stated)	7	/	107	104	87	/
